{
  "source": "ChEMBL document CHEMBL4765328",
  "about": "(Eur J Med Chem, 2020)",
  "key": {"[1]": {"assay": "Cytotoxicity against PHA-stimulated human PBL assessed as inhibition of cell growth", "assay_type": "cell-based", "conditions": "PHA-stimulated peripheral blood lymphocytes (PBL)", "in_short": "(§1)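 Peripheral blood lymphocytes from healthy donors, tested either unstimulated or stimulated with PHA; DMSO ≤0.25% final. Values are mean ± SEM of three separate experiments.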"}, "[2]": {"tested_on": "HL-60", "assay": "Antiproliferative activity against human HL-60 cells assessed as inhibition of cell growth", "assay_type": "functional, cell-based", "in_short": "(§2)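 Growth inhibition of cancer cell lines read from dose-response curves; IC50 as mean ± SEM of at least three independent experiments.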"}, "[3]": {"tested_on": "HUVEC", "assay": "Antivascular activity against HUVEC assessed as inhibition of capillary like tube formation at 100 nM incubated for 1 hr by matrigel based assay", "assay_type": "functional, cell-based", "conditions": "Homo sapiens", "in_short": "(§3)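 HUVECs used at passages 1–6 in M200 with low-serum growth supplement. 6 x 10^4 cells seeded on gelled Matrigel (37 °C, 30 min) and left 6 h to form tubes. Preformed networks then treated 1 h at 10 or 100 nM and photographed at five fields per well. Image analysis gave segment length, mesh area and number, covered area and branch points; three independent experiments.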"}, "[4]": {"tested_on": "HUVEC", "assay": "Antivascular activity against HUVEC assessed as effect on meshes area in preformed capillary like tube network at 10 nM incubated for 1 hr by imaging analysis", "assay_type": "functional, cell-based", "conditions": "Homo sapiens", "in_short": "as §3"}, "[5]": {"tested_on": "HT-29", "assay": "Antiproliferative activity against human HT-29 cells assessed as inhibition of cell growth", "assay_type": "functional, cell-based", "in_short": "as §2"}, "[6]": {"tested_on": "HUVEC", "assay": "Antivascular activity against HUVEC assessed as effect on segment length in preformed capillary like tube network at 10 nM incubated for 1 hr by imaging analysis", "assay_type": "functional, cell-based", "conditions": "Homo sapiens", "in_short": "as §3"}, "[7]": {"assay": "Cytotoxicity against human PBL assessed as inhibition of cell growth", "assay_type": "cell-based", "conditions": "peripheral blood lymphocytes (PBL)", "in_short": "as §1"}, "[8]": {"tested_on": "HeLa", "assay": "Induction of apoptosis in human HeLa cells assessed as late apoptotic cells at 10 nM measured after 48 hrs by Annexin V-FITC/propidium iodide staining based flow cytometry (reference value: 6.07 %)", "assay_type": "functional"}, "[9]": {"assay": "Toxicity in C57BL/6 mouse implanted with mouse E0771 cells assessed as reduction in body weight at 15 mg/kg, ip administered every other day", "assay_type": "organism-based", "conditions": "in vivo", "in_short": "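Seven-week-old female C57BL/6 mice received 4 × 10^5 E0771 cells orthotopically into the mammary fat pad. Once tumors were palpable, mice were randomized and given ip injections every other day (15 or 5 mg/kg, or vehicle DMSO; CA-4P 30 mg/kg as reference). Body weight was followed during treatment; n = 5 mice/group.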"}, "[10]": {"tested_on": "HeLa", "assay": "Induction of cell cycle arrest in human HeLa cells assessed as accumulation at G2/M phase at 10 nM after 24 hrs by PI staining based flow cytometric analysis", "assay_type": "functional", "in_short": "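HeLa cells treated 24 h, then fixed in cold 70% ethanol. They were lysed with 0.1% Triton X-100 plus RNase A and stained with PI for flow cytometric DNA content. Means ± SEM of two independent experiments.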"}, "[11]": {"tested_on": "HeLa", "assay": "Induction of apoptosis in human HeLa cells assessed as increase in cleavage of caspase 9 at 10 nM after 24 hrs by Western blot analysis", "assay_type": "functional, cell-based", "in_short": "(§4)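 HeLa cells treated 24 or 48 h, then washed in cold PBS and lysed in 0.1% Triton X-100/RNase A at 0 °C. Lysates were cleared at 15,000 x g. 10 µg protein was run on SDS-PAGE and blotted to PVDF, blocked in 5% BSA, and probed 2 h at room temperature with primary antibodies. HRP secondary and ECL detection followed; β-actin reprobe served as loading control.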"}, "[12]": {"tested_on": "HeLa", "assay": "Induction of apoptosis in human HeLa cells assessed as late apoptotic cells at 10 nM measured after 24 hrs by Annexin V-FITC/propidium iodide staining based flow cytometry (reference value: 6.07 %)", "assay_type": "functional"}, "[13]": {"tested_on": "Daoy", "assay": "Potency index, ratio of CA-4 IC50 to compound IC50 for human Daoy cells assessed as inhibition of cell growth", "assay_type": "functional"}, "[14]": {"tested_on": "HUVEC", "assay": "Antivascular activity against HUVEC assessed as inhibition of capillary like tube formation at 10 nM incubated for 1 hr by matrigel based assay", "assay_type": "functional, cell-based", "conditions": "Homo sapiens", "in_short": "as §3"}, "[15]": {"tested_on": "HeLa", "assay": "Downregulation of MAD-2 expression in human HeLa cells at 10 nM after 48 hrs by Western blot analysis", "assay_type": "functional, cell-based", "in_short": "as §4"}, "[16]": {"tested_on": "HeLa", "assay": "Induction of mitochondrial membrane potential loss in human HeLa cells assessed as cells with depolarized mitochondrial membrane at 10 nM after 24 hrs by JC-1 dye-based flow cytometric analysis (reference value: 5.7 %)", "assay_type": "functional"}, "[17]": {"tested_on": "Daoy", "assay": "Antiproliferative activity against human Daoy cells assessed as inhibition of cell growth", "assay_type": "functional, cell-based", "in_short": "(§5)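 Compounds from 10 mM DMSO stocks; final DMSO ≤0.25%. Growth inhibition of cancer cell lines read from dose-response curves; IC50 as mean ± SEM of at least three independent experiments.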"}, "[18]": {"tested_on": "HeLa", "assay": "Induction of apoptosis in human HeLa cells assessed as necrotic cells at 10 nM measured after 24 hrs by Annexin V-FITC/propidium iodide staining based flow cytometry (reference value: 2.26 %)", "assay_type": "functional"}, "[19]": {"tested_on": "HeLa", "assay": "Induction of microtubule network depolymerization in human HeLa cells assessed as appearance of disorganised microtubules at 50 nM after 24 hrs by immunofluorescence staining based confocal microscopic analysis", "assay_type": "cell-based", "in_short": "(§6)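 HeLa cells treated 24 h at 10, 50 or 100 nM. They were then fixed in cold 4% formaldehyde for 15 min and stained with anti-β-tubulin for 2 h at room temperature. Alexa 488 secondary and DAPI counterstain followed; imaged by confocal microscopy at 20X.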"}, "[20]": {"tested_on": "HeLa", "assay": "Induction of microtubule network depolymerization in human HeLa cells assessed as appearance of disorganised microtubules at 10 nM after 24 hrs by immunofluorescence staining based confocal microscopic analysis", "assay_type": "cell-based", "in_short": "as §6"}, "[21]": {"tested_on": "Jurkat", "assay": "Antiproliferative activity against human Jurkat cells assessed as inhibition of cell growth", "assay_type": "functional, cell-based", "in_short": "as §5"}, "[22]": {"tested_on": "HeLa", "assay": "Downregulation of BubR1 expression in human HeLa cells at 10 nM after 24 hrs by Western blot analysis", "assay_type": "functional, cell-based", "in_short": "as §4"}},
  "note": "Calls of active or inactive are those of the source. The calls are words filed in the database; no cut-off is given here.",
  "data": [
    {"smiles": "CCOc1ccc2c(C(=O)c3cc(OC)c(OC)c(OC)c3)c(N)oc2c1", "values": [
      {"measurement": "GI50", "setting": "[1]", "value": "> 10000", "unit": "nM"},
      {"measurement": "IC50", "setting": "[2]", "value": 2.7, "unit": "nM"},
      {"measurement": "Activity", "setting": "[3]", "value": "Active"},
      {"measurement": "Activity", "setting": "[4]", "value": "Active"},
      {"measurement": "IC50", "setting": "[5]", "value": 2.1, "unit": "nM"},
      {"measurement": "Activity", "setting": "[6]", "value": "Active"},
      {"measurement": "GI50", "setting": "[7]", "value": 8700, "unit": "nM"},
      {"measurement": "Activity", "setting": "[8]", "value": 23.53, "unit": "%"},
      {"measurement": "Activity", "setting": "[9]", "value": "Non-Toxic"},
      {"measurement": "Activity", "setting": "[10]", "value": "Active"},
      {"measurement": "Activity", "setting": "[11]", "value": "Active"},
      {"measurement": "Activity", "setting": "[12]", "value": 14.05, "unit": "%"},
      {"measurement": "Ratio IC50", "setting": "[13]", "value": 2460},
      {"measurement": "Activity", "setting": "[14]", "value": "Active"},
      {"measurement": "Activity", "setting": "[15]", "value": "Active"},
      {"measurement": "Activity", "setting": "[16]", "value": 24.3, "unit": "%"},
      {"measurement": "IC50", "setting": "[17]", "value": 0.005, "unit": "nM"},
      {"measurement": "Activity", "setting": "[18]", "value": 14.77, "unit": "%"},
      {"measurement": "Activity", "setting": "[19]", "value": "Active"},
      {"measurement": "Activity", "setting": "[20]", "value": "Active"},
      {"measurement": "IC50", "setting": "[21]", "value": 0.28, "unit": "nM"},
      {"measurement": "Activity", "setting": "[22]", "value": "Active"}
    ]}
  ]
}
